# Source: PubChem BioAssay (Johns Hopkins Ion Channel Center)
# KCNQ1 pot: human KCNQ1 channel potentiation or activation | P51787 | CHO-K1 KCNQ1, thallium flux FluxOR fluorescence; hits give high values | B-score at 10 µM | 310,000 compounds, 0.35% hits | AID 2648;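 active = fluorescence ratio B-score, a plate-corrected score, at least three library SD, with initial intensity B-score within 5 SD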
# Target sequence (P51787 whole entry, looked up): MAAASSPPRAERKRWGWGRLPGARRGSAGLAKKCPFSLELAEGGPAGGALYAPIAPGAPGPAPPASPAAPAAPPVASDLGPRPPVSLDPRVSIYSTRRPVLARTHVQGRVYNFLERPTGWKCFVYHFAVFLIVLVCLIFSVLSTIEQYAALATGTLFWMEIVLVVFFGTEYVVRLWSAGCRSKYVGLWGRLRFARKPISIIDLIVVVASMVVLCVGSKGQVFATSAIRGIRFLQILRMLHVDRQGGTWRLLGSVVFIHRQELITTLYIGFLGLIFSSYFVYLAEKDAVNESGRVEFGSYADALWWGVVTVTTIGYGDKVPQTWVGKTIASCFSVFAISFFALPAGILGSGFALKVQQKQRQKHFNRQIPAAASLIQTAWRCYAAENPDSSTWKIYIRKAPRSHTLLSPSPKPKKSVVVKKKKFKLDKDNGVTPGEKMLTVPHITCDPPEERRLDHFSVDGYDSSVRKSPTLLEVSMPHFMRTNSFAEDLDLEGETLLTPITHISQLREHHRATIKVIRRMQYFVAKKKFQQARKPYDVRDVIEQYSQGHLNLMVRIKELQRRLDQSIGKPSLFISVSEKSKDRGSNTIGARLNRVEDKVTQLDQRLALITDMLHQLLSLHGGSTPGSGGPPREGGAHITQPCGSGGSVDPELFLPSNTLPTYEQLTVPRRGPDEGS
#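 Assay system: stable KCNQ1 CHO-K1 line; medium: assay buffer, equal DMSO in all wells; timing: 90 min dye loading and 20 min compound exposure, both at room temperature; technique: kinetic FluxOR thallium fluorescence, 10-s 1-Hz baseline, 110-s post-stimulus read; read-out basis: B score of baseline-normalized fluorescence ratio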
# KCNQ1 block: human KCNQ1 channel inhibition; P51787; CHO-K1 KCNQ1, FluxOR thallium flux fluorescence; hits give high values; B-score at 10 µM; 310,000 compounds, 1.3% hits; AID 2642;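 active = compounds whose thallium flux B-score, printed positive for inhibition, exceeds three library SD while starting fluorescence stays within three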;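 also: channel opened by potassium depolarization with thallium stimulus after 20 min compound exposure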
# hERG protect: shields human hERG channel from block by proarrhythmic agents. CHO-hERG, FluxOR thallium flux, dofetilide IC70 present. activation (rescue from dofetilide block), less the hit threshold, % at 10 µM. 310,000 compounds, 0.51% hits;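 active = activation above the mean of controls blocked by dofetilide plus 5 SD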;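 also: thallium influx through hERG after potassium depolarization seen as dye fluorescence rise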
# KCNK3 block: human KCNK3 channel inhibition, primary screen | O14649 | CHO-KCNK3 thallium flux, FluxOR fluorescence; hits give low values | B-score at 10 µM | 340,000 compounds, 0.84% hits | AID 602410;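 active = B-score under library mean minus 4 SD, starting fluorescence ratio at most library mean plus 5 SD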;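 also: more negative B-score means stronger inhibition of thallium flux through KCNK3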
# KCNK9 inh: inhibitors of human KCNK9 two-pore domain potassium channel; HEK293 KCNK9, FluxOR thallium flux fluorescence; hits give low values; B-score at 10 µM; 310,000 compounds, 1.2% hits;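 active = ratio B-score over 3 SD below the library mean, with starting fluorescence within 5 SD of its mean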;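 also: negative B-score means less thallium flux so channel inhibition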
# Kir21 inh: inhibitors of mouse Kir2.1 inward-rectifier potassium channel. P35561. HEK293-Kir2.1, FluxOR thallium flux fluorescence; hits give low values. B-score at 10 µM. 310,000 compounds, 0.85% hits. AID 1672;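 active = fluorescence ratio B-score at or below minus 3 SD of library scores, with starting-brightness B-score within 2 SD, cut at about -4.2 in these data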;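 also: channel flux triggered by added potassium and thallium sulfate stimulus; B-score of peak minus minimum fluorescence over baseline after thallium stimulus; more negative B-score means stronger Kir2.1 block with less thallium influx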
# KCNK9 inh conf: human KCNK9 inhibitor confirmation; 4,900 compounds, 43% hits; inhibition, % at 10 µM; HEK293 KCNK9 cells, FluxOR thallium flux fluorescence; shares compounds with KCNK9 inh; AID 492992;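 active = thallium signal inhibited by more than 5 SD of the compound-free buffer control wells, on both duplicate plates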;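 also: 0% = assay buffer control wells without compound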
# Kir2-1 spec: selectivity of KCNK9 modulators against mouse Kir2.1; inhibition, % at 10 µM; Kir2.1 cells, FluxOR thallium flux fluorescence; shares compounds with KCNK9 inh; 4,900 compounds, 4% hits;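 active = thallium signal drop more than 5 SD beyond the mean of the no-compound control wells, seen in both duplicate plates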;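 also: signal is fluorescence rise after thallium addition divided by baseline fluorescence; plate controls were assay buffer only for no effect and full block by chlorpromazine control for full effect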
# HEK293 Tl ctr: non-induced cell nonspecific activity of KCNK9 modulators. shares compounds with KCNK9 inh. non-induced KCNK9-HEK293, FluxOR thallium flux. inhibition, % at 10 µM. 4,900 compounds, 40% hits. AID 492997;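 active = thallium signal drop beyond 5 SD of the untreated control mean, on both duplicate plates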;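 also: plate controls were buffer only IC0 wells for no effect and SID17386958 at its maximal inhibitory level for full effect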
# * hit, by the source's call; i = inactive; . = no result shown. In the library only some 3.8% were active in any assay of this set; here they are far more common.
SMILES,KCNQ1 pot,KCNQ1 block,hERG protect,KCNK3 block,KCNK9 inh,Kir21 inh,KCNK9 inh conf,Kir2-1 spec,HEK293 Tl ctr
CN(C)c1ccc2c(c1)Sc1cc(N(C)C)ccc1N2C(=O)c1ccccc1,i,6*,-4,i,i,0.58,i,i,i
O=C(NCCn1cc(SCc2ccccc2)c2ccccc21)c1c(F)cccc1F,i,i,-12,i,i,-0.68,.,.,.
Cc1ccc(S(=O)(=O)N(CC(=O)N2CCc3ccccc3C2)c2ccc(Cl)c(Cl)c2)cc1,i,i,-7,i,i,0.64,.,.,.
Cc1sc2nc(C3CC3)nc(SCC(=O)N3c4ccccc4CC3C)c2c1C (configuration not stated),i,i,-16,i,i,-1.2,i,i,i
O=C(CSc1nnc(NC(=O)C2CC2)s1)Nc1ccccc1,i,i,-7,i,i,-0.51,.,.,.
COC(=O)/C=C/c1ccc(OC(=O)c2ccncc2)cc1,i,i,-3,i,i,0.21,.,.,.
COc1ccccc1-c1c(-c2ccc(OCC(=O)NN)cc2O)n[nH]c1C(F)(F)F,i,i,-4,i,i,0.44,.,.,.
COC(=O)c1cc(=O)n(Cc2ccc(OC)cc2)c(=NCc2ccc(OC)cc2)s1,i,i,-15,i,i,1.6,i,i,i
CCc1nnc(NS(=O)(=O)c2ccc(NCc3cc(Br)ccc3O)cc2)s1,i,i,-16,i,i,2.3,i,i,i
O=c1c2ccccc2ncn1CCCSc1ccccc1,i,i,-10,i,i,1.8,i,i,30%*
O=C(NCc1cccnc1)/C(=C/c1ccc(Cl)cc1)NC(=O)c1ccccc1,i,i,-3,i,i,-0.04,.,.,.
COc1ccc2cc(C(=O)C3CCCN(C(=O)CCc4ccccn4)C3)ccc2c1 (configuration not stated),i,i,-21,i,i,2.5,i,i,i
CCn1c(=O)c(CCC(=O)N2CCOCC2)c(C)c2c(C)nn(-c3ccccc3)c21,i,i,-10,i,i,-0.84,i,i,i
CCC(=NCCc1c(C)[nH]c2ccc(OC(F)(F)F)cc12)C1=C(O)CC(c2ccccc2)CC1=O (configuration not stated),i,i,-15,i,i,2.5,.,.,.
CCOC(=O)C1=C(CSc2nc3c(cc2C#N)CN(C)CC3)OC(N)=C(C#N)C1c1ccncc1 (configuration not stated),i,i,-13,i,i,-0.59,.,.,.
N#Cc1ccc(C(=O)Nc2ccc(S(=O)(=O)NC3=NCCCCC3)cc2)cc1,i,i,-5,i,i,0.89,.,.,.
Cc1ccc(-c2[nH]ncc2/C=C(\C#N)C(=O)NC2CCCCC2)cc1,i,i,-12,i,i,0.6,i,i,i
CC1CCc2c(sc3ncnc(NS(=O)(=O)c4cccs4)c23)C1 (configuration not stated),i,i,-5,i,i,1.7,.,.,.
CCC(=O)/C=C1/Sc2ccccc2N1CC,i,i,-4,i,i,0.82,.,.,.
Cc1ccc(S(=O)(=O)NN2C(=O)/C(=C/c3cccc(F)c3)SC2=S)cc1,10*,i,-2,i,i,-0.05,i,i,i
CCOc1ccc(CN(C)CC(=O)NCc2ccccc2)cc1,i,i,-16,i,i,-0.07,.,.,.
COc1ccc(C(=O)CSc2ccc(-c3ccc(C)cc3)nn2)cc1,i,i,-4,i,i,0.76,i,i,i
Cc1ccc(Cn2c(=N)c(S(=O)(=O)c3ccc(Br)cc3)cc3c(=O)n4ccccc4nc32)cc1,i,i,-11,i,i,0.14,.,.,.
N#CCCSc1nc(N2CCOCC2)c2c(c1C#N)CCCC2,i,i,-16,i,i,-0.86,.,.,.
O=S(=O)(NC1CCCC1)c1ccccc1Cl,i,i,-18,i,i,-1.2,.,.,.
SMILES,KCNQ1 pot,KCNQ1 block,hERG protect,KCNK3 block,KCNK9 inh,Kir21 inh,KCNK9 inh conf,Kir2-1 spec,HEK293 Tl ctr
CC(C)(C)OC(=O)NC1CONC1=O (configuration not stated),i,i,-5,i,i,-1.3,.,.,.
O=C(COC(=O)/C=C/c1ccc(Cl)cc1)NC1CCCC1,.,.,.,i,.,.,.,.,.
CCC(C)(C)n1nnnc1C(c1ccc(O)c(OC)c1)N1CCN(c2nc3ccccc3s2)CC1 (configuration not stated),i,i,-9,i,-15*,-0.02,46%*,i,28%*
CC1=CC(=C(C#N)c2nc3ccccc3s2)C=C(C)N1c1ccc(F)cc1,i,i,-2,i,i,-2.1,.,.,.
O=S(=O)(Cc1cc(Sc2ccc(Cl)cc2)nc(-c2ccccc2)n1)c1ccccc1,i,i,-10,i,-8.5*,1.6,i,i,32%*
CC1(C)CC(=O)c2c(O)cc(OCc3ccc(Br)cc3)cc2O1,i,i,-12,i,-8.4*,-2,73%*,i,42%*
COc1cc(/C=C2\C(=N)N3N=CSC3=NC2=O)ccc1OS(=O)(=O)c1ccccc1[N+](=O)[O-],i,i,-5,i,i,-0.21,i,i,i
O=C(NC(=S)Nc1ccc(Cl)cc1)c1cncc(Br)c1,i,i,-2,i,i,0.48,.,.,.
Cc1ccc([N+](=O)[O-])cc1-c1ccc(/C=N\n2nnnc2N)o1,i,i,0,i,i,0.49,.,.,.
CCSC1=N/C(=C\c2ccc(C)s2)C(=O)S1,i,i,-7,i,i,-1.9,.,.,.
Cc1cc(Cl)c(OCCOCCN2CCCCC2)c(Br)c1,i,i,-2,i,i,-0.01,.,.,.
